Measured values collected from several papers.
Compare with care: the assays were run in different laboratories. In brackets after ≈: the same amount, converted by molar mass.

`OC[C@H]1O[C@@H](n2cnc3c(Cl)ncnc32)C[C@@H]1O` gave an IC50 of > 300 µM (Severe acute respiratory syndrome coronavirus; plaque formation, inhibitor; Vero C1008).
The MIC of `Cc1ccc2nc(-c3ccc(Cl)cc3)n(Cc3ccccc3Cl)c2c1` is reported as 64 µg/mL (≈ 174 µM) (Staphylococcus aureus; microbial growth, broth dilution; ATCC43300 MRSA; drug-resistant strain).
`CCCCCCCCCOc1ccc2[nH]cc(CCN)c2c1` gave an IC50 of 15.9 µM (HN-6; cell growth or viability; 72 h).
`OCC1CC(n2cnc3c(Cl)ncnc32)C1CO` (stereo not drawn) gave an IC50 of > 300 µM (Severe acute respiratory syndrome coronavirus; plaque formation, inhibitor; Vero C1008).
`CCOC(=O)c1cc(-c2cccc(NC(=O)Nc3ccc(Cl)c(Cl)c3)c2)on1` has an MIC of > 64 µg/mL (Escherichia coli; microbial growth, broth dilution; ATCC25922).
The inhibition of `Nc1ncnc2c([C@@H]3N[C@H](CO)[C@@H](O)[C@H]3O)c[nH]c12` is reported as 0.9% (Severe acute respiratory syndrome coronavirus; viral replication, inhibitor; Vero 76; 0.3 µM).
`Cc1ccc2nc(-c3ccccc3Cl)[nH]c2c1` gave an MIC of 256 µg/mL (≈ 1050 µM) (Staphylococcus aureus; microbial growth, broth dilution; ATCC43300 MRSA; drug-resistant strain).
`COC(=O)c1cc(-c2cccc(NC(=S)Nc3ccccc3Cl)c2)on1` has an MIC of > 64 µg/mL (Escherichia coli; microbial growth, broth dilution; ATCC25922).
The MIC of `COc1cccc(-c2nc3ccccc3n2Cc2ccccc2)c1` is reported as 256 µg/mL (≈ 814 µM) (Staphylococcus aureus; microbial growth, broth dilution; ATCC43300 MRSA; drug-resistant strain).
`COC(=O)c1cc(-c2cccc(NC(=O)Nc3ccc(OC)cc3)c2)on1` has an MIC of > 64 µg/mL (Escherichia coli; microbial growth, broth dilution; ATCC25922).
For `O=C(NCCc1c[nH]c2ccccc12)C(=O)c1cn(Cc2ccc(Cl)cc2)c2ccc(Br)cc12`, the IC50 was > 100 µM (C4-2; cell growth or viability, MTT).
For `CSc1ncnc2c1ncn2[C@@H]1O[C@H](CO)[C@@H](O)[C@H]1O`, the IC50 was > 300 µM (Severe acute respiratory syndrome coronavirus; plaque formation, inhibitor; Vero C1008).
For `COC(=O)c1cc(-c2cccc(NC(=O)NCc3ccccc3)c2)on1`, the MIC was > 64 µg/mL (Escherichia coli; microbial growth, broth dilution; ATCC25922).
For `Cc1c2cnccc2c(C)c2c1c1ccccc1n2Cc1ccccc1`, the IC50 was 18 µM (MDA-MB-468; cell growth or viability, MTT).
The MIC of `COC(=O)c1cc(-c2cccc(NC(=S)Nc3ccc(C#N)cc3)c2)on1` is reported as > 64 µg/mL (Escherichia coli; microbial growth, broth dilution; ATCC25922).
With `O=C(NCCc1c[nH]c2ccccc12)C(=O)c1cn(Cc2ccc(Cl)cc2)c2ccccc12` the IC50 was > 100 µM (C4-2; cell growth or viability, MTT).
With `OCC(CCn1cnc2c(Cl)ncnc21)COCc1ccccc1` (stereo not drawn) the IC50 was > 300 µM (Severe acute respiratory syndrome coronavirus; plaque formation, inhibitor; Vero C1008).
For `COC(=O)c1cc(-c2cccc(NC(=O)Nc3ccccc3)c2)on1`, the MIC was > 64 µg/mL (Escherichia coli; microbial growth, broth dilution; ATCC25922).
